High-throughput results (PubChem BioAssay)
TNAP inh hiacc – blocks human TNAP under high phosphate acceptor concentration. P05186. purified TNAP, CDP-star luminescence, 1 M DEA. 200,000 compounds, 0.03% hits. AID 1135. inhibition, % at 20 µM;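 active = over 50% inhibition of tissue-nonspecific alkaline phosphatase at 20 µM in the single-dose screen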
Target sequence (P05186 whole entry, looked up): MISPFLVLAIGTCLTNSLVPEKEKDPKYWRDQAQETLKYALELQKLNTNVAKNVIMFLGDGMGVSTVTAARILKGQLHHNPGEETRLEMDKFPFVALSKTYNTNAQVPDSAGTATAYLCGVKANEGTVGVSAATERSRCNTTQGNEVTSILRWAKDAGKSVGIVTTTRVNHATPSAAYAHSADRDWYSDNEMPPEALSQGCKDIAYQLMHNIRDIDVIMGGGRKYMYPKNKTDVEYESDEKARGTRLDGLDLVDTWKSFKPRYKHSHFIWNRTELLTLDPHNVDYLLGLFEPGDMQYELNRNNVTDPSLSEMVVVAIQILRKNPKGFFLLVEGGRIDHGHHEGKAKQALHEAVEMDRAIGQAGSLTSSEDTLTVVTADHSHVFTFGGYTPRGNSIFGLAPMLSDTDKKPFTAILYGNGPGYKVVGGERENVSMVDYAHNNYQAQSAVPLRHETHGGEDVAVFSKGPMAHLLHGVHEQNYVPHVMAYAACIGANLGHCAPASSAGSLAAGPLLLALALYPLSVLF
bCat KO growth – beta-catenin-lacking colon tumor cell growth suppression; AID 818; HCT116 beta-catenin knockout viability, CellTiter-Glo, 60 h; stronger effect = lower value; 140,000 compounds, 1.5% hits; viability, % at 10 µM;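 active = viability at or under a set limit, the compound median less 4 SD, cut at about 6% in these data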
Lmaj promast – reduces viability of Leishmania major promastigotes; inhibition, % at 10 µM; resazurin fluorescence viability; 200,000 compounds, 9% hits; in the data active = inhibition above about 50%;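 note: promastigotes grown with compound for 44 hours at 28 °C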
PTEN del growth – growth suppressors of cells with PTEN tumor suppressor deletion | viability, % at 10 µM | AID 827 | HCT116 PTEN-null viability, CellTiter-Glo, 60 h; stronger effect = lower value | 140,000 compounds, 1.2% hits;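 active = viability at or below a set limit, 4 SD under the median of all tested compounds, cut at about 3.7% in these data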;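 note: PTEN knockout HCT116 line with beta catenin targeted HCT116 as companion control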
TNAP inh no acc – TNAP (human) inhibition, acceptor-free conditions; 200,000 compounds, 0.26% hits; purified TNAP, CDP-star luminescence, 30 min; inhibition, % at 20 µM; P05186;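 active = tissue-nonspecific alkaline phosphatase inhibition above about 50% at 20 µM in the single-dose screen, limit read from the data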
TNAP act hiacc – increases human TNAP activity under high phosphate acceptor concentration; P05186; purified TNAP, CDP-star luminescence, 1 M DEA, 30 min; stronger effect = higher value; 0 = EDTA background, 1 = DMSO-only activity; activation factor at 20 µM; 200,000 tested, under 10 active; AID 1136;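 active = activation factor at least 2 at 20 µM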
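system = human TNAP | amount = enzyme diluted 1/800 final | reagent = 100 µM CDP-star substrate | signal = luminescent substrate turnover signal | dosing = one dose, 20 µM | benchmarks = EDTA negative control, DMSO positive control | measure = activation factor | timing = 30 min reaction, room temperature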
Large screens that a line does not name were inactive. Most compounds without a hit are left out; they make up all but 9.6% or so of the library.

CCCC1=C(C(=O)OCC)C(c2ccc(OC)c(CSc3ccccn3)c2)C(C#N)=C(N)O1 (stereo unspecified)	none
CC1CCCCC1NC(=O)c1cn(C)c2ccc(S(=O)(=O)N3CCCC3)cc2c1=O (stereo unspecified)	none
COc1ccccc1C(=O)NCCCNc1ccc([N+](=O)[O-])cc1	none
OC(COCC(F)(F)C(F)(F)C(F)(F)C(F)F)Cn1c2ccccc2c2ccccc21 (stereo unspecified)	Lmaj promast 86
O=C(Nc1nc2ccccc2s1)c1ccc(OCC2CCCO2)cc1 (stereo unspecified)	none
Cc1nc2cc(NC(=O)CCS(=O)(=O)c3ccccc3)ccc2s1	none
CCN1C(c2ccc(F)cc2)=CS/C1=C(\C#N)c1nnc2n1-c1ccccc1SC2	Lmaj promast 72
O=C(CCC(=O)Nc1cccc(Cl)c1)N/N=C/c1cc([N+](=O)[O-])ccc1O	TNAP inh no acc 80 (no result: bCat KO growth, PTEN del growth)
O=c1c2ccccc2nc(/C=C/c2ccc([N+](=O)[O-])cc2)n1CCCO	Lmaj promast 59.5
O=C(CCCn1c(SCC(=O)c2ccc(O)c(O)c2)nc2ccccc2c1=O)NCC1CCCO1 (stereo unspecified)	TNAP inh no acc 96.4
O=C(Nc1ccccc1)c1cc2c(=O)c3ccccc3oc2nc1C(F)(F)F	none
CN(CCc1ccccn1)S(=O)(=O)c1ccccc1F	none (no result: bCat KO growth, PTEN del growth)
N#CCC(=O)N/N=C/c1cc([N+](=O)[O-])ccc1N1CCOCC1	none (no result: bCat KO growth, PTEN del growth)
COc1ccc(-c2nnc3sc(-c4ccco4)nn23)cc1OC	none
CC(CC(=O)c1cccs1)CC(=O)c1cccs1	none
CCc1ccc(C2=NNC(=Nc3cccc(S(=O)(=O)N(C)C)c3)SC2)cc1	bCat KO growth 3.9
CCOc1ccc(OCC)c(NC(=O)Nc2ccc3c(c2)N(C)C(=O)CS3)c1	Lmaj promast 67
Cc1ccc(/C=C/C(=O)Nc2ccc([N+](=O)[O-])cc2)o1	none
CC(NCC(O)COCCC12CC3CC(CC(C3)C1)C2)c1ccccc1 (stereo unspecified)	Lmaj promast 100 (no result: bCat KO growth, PTEN del growth)
O=C(CN1C(=O)/C(=C\c2ccc(F)cc2)Oc2ccccc21)N1CCN(c2ccccn2)CC1	none
CC(C)N1CCC(N2CCN(C3CCCCCC3)CC2CCO)CC1 (stereo unspecified)	none (no result: bCat KO growth, PTEN del growth)
CC(NCCc1ccc(O)cc1)C(O)c1ccc(O)cc1 (stereo unspecified)	none
COc1ccc(-c2[nH]ncc2C=O)cc1OC	none (no result: bCat KO growth, PTEN del growth)
O=C(Nc1cccc2nsnc12)c1cccnc1	Lmaj promast 78.2
COc1ccc(/C=N/NC(=O)c2cccc(NC(=O)c3ccccc3Cl)c2)cc1OC	none (no result: bCat KO growth, PTEN del growth)
COc1ccc(OC)c(NC(=O)CCC(=O)N(Cc2ccc(OC)c(OC)c2)c2nccs2)c1	none (no result: bCat KO growth, PTEN del growth)
C=CCn1c(COc2ccccc2)nnc1SCc1ccc(C#N)cc1	none
COC(=O)c1cc(OC)c(OC)cc1NC(=O)c1cc(-c2ccccc2)nc2ccccc12	none
N#Cc1ccsc1NC(=O)COC(=O)c1ccc(NC(N)=O)cc1	none (no result: bCat KO growth, PTEN del growth)
CCCc1noc2c1C(c1cc(Br)ccc1F)C(C#N)=C(N)N2 (stereo unspecified)	none (no result: bCat KO growth, PTEN del growth)
COC(=O)C1CCN(Cc2ccc(OCCCN3CCN(c4ccc([N+](=O)[O-])cc4)CC3)cc2)CC1	Lmaj promast 95.5 (no result: bCat KO growth, PTEN del growth)
O=C1Nc2ccc(Br)cc2C12NNc1ccccc1O2 (stereo unspecified)	Lmaj promast 72.9 (no result: bCat KO growth, PTEN del growth)
O=C(c1nc2ccc(Cl)cn2c1CNCC[C@@H]1C[C@@H]2C=C[C@H]1C2)N1CCCCCCC1	Lmaj promast 70 (no result: bCat KO growth, PTEN del growth)
CCc1ccc(NC(=S)N(CCCN2CCOCC2)Cc2ccco2)cc1	none (no result: bCat KO growth, PTEN del growth)
COc1ccc(C2SCC(=O)N2c2nc3ccccc3s2)cc1 (stereo unspecified)	none (no result: bCat KO growth, PTEN del growth)
CCc1nnc(NC(=O)[C@@H](NC(=O)c2cccc(S(=O)(=O)N(CC)CC)c2)C(C)C)s1	none
COc1cc(/C=N/Nc2ccc(Cl)cc2)ccc1OC(=O)c1cccs1	none
O=C(CSc1nc2ccccc2c(=O)n1Cc1ccco1)N1CCCCCC1	Lmaj promast 79
CC1(C)CCCN(C(=O)c2coc(=O)c(Br)c2)C1	none
COc1ccc(CCN2C(=O)CN(Cc3ccccc3)CC2=O)cc1OC	PTEN del growth 0.1
Brc1cccc(OCCn2ccnc2)c1	none
COc1ccccc1/C(O)=C(\C#N)c1nc2ccccc2[nH]1	none (no result: bCat KO growth, PTEN del growth)
Cc1cc(Cl)ccc1C(=O)C1CCCN(C(=O)c2snnc2C)C1 (stereo unspecified)	none (no result: bCat KO growth, PTEN del growth)
CCCCCC1CCC(c2n[nH]c(=S)n2C)CC1 (stereo unspecified)	none (no result: bCat KO growth, PTEN del growth)
Cc1ccc(N=Cc2c(O)n(-c3cc(Cl)ccc3N3CCOCC3)c(=O)c3ccccc23)cc1C	Lmaj promast 69.8
C=CCNC(=O)CC1Nc2c3ccccc3nc(=S)n2C1=O (stereo unspecified)	none (no result: bCat KO growth, PTEN del growth)
COc1ccc(CNC(=O)c2nnn(-c3cccc(C(F)(F)F)c3)c2N)cc1	none (no result: bCat KO growth, PTEN del growth)
COc1cc2c(cc1NC(=O)c1ccncc1)oc1ccccc12	none
O=C(c1cc2cc(Br)ccc2o1)N1CCCC1	none (no result: bCat KO growth, PTEN del growth)
Cc1ccc(S(=O)(=O)N(Cc2ccc(F)cc2)Cc2ccco2)cc1	none
O=C(Nc1nc(-c2ccc(Oc3ccccc3)cc2)cs1)C1=COCCO1	none
c1ccc2c(c1)OCCOCCOc1ccccc1OCCOCCO2	none
O=C(c1cccc(S(=O)(=O)N2CCc3ccccc3C2)c1)N1CCN(c2ccc(O)cc2)CC1	Lmaj promast 65
CCOC(=O)c1ccc(NC(=S)N(CCCN2CCCC(C)C2)Cc2ccco2)cc1 (stereo unspecified)	Lmaj promast 98.8
CCc1ccc(-c2nc(CN3CCC(C(=O)NCCc4ccc(OC)c(OC)c4)CC3)c(C)o2)cc1	bCat KO growth 2.0
CCN1C(=O)/C(=C\N(C)C)S/C1=N\S(=O)(=O)c1ccc(C)cc1	none (no result: bCat KO growth, PTEN del growth)
CC(OC(=O)Cc1c(F)cccc1Cl)C(=O)NCCC1=CCCCC1 (stereo unspecified)	Lmaj promast 52
Cc1cc(C(=O)CCl)c(C)n1-c1cccc(S(=O)(=O)N2CCOCC2)c1	Lmaj promast 100.6 (no result: bCat KO growth, PTEN del growth)
Cc1cc(C)c(OCC(=O)Nc2nnn(C)n2)c(Br)c1	none
COc1ccc(N=Cc2c(O)n(-c3ccc(OC)cc3)c(=O)c3ccccc23)cc1	none (no result: bCat KO growth, PTEN del growth)
CC1CCN(CC(O)COC2CCC(C(C)(C)C)CC2)CC1 (stereo unspecified)	Lmaj promast 92
O=C(/C=C/c1cccc([N+](=O)[O-])c1)NC(=S)Nc1cccc(NC(=O)c2ccccc2Cl)c1	PTEN del growth 2.8
CC1CN(CCCCOc2ccc(C(C)C)cc2)CC(C)O1 (stereo unspecified)	Lmaj promast 91
O=[N+]([O-])c1ccc(C[n+]2cccc3c4ccccc4ccc32)cc1	none (no result: bCat KO growth, PTEN del growth)
CC(=O)NCc1ccc(C(=O)CCl)s1	Lmaj promast 100 (no result: bCat KO growth, PTEN del growth)
COc1ccc(C(c2nnnn2Cc2ccccc2)N2CCN(c3ccccc3)CC2)cc1 (stereo unspecified)	none
CC(C)(CO)Nc1nc(Nc2ccccc2)nc(Nc2ccccc2)n1	Lmaj promast 74.5
CC1CCCN(C(=O)C2CCN(CC(C)c3ccccc3)CC2)C1 (stereo unspecified)	none
